# Only some compounds are listed: those with a hit (about 4.2% of all), similar ones and a draw of the others.
# Mot1-301 SUMO – inhibitors of SUMOylation pathway: yeast Mot1-301 growth rescue; 320,000 tested, 1% active; growth rescue, % at 18.8 µM; S. cerevisiae Mot1-301 growth rescue, ATP luminescence, 38.5C; percent above DMSO median, 100 means doubled;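 active means every valid replicate shows activation above 250% relative to neutral control wells; inactive means the rest, any valid replicate at or below 250%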;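 further: OY570 slx delta 5 strain wells were the positive control but not used for scaling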
# KCNQ1 block – inhibitors of human KCNQ1 potassium channel | CHO-K1 KCNQ1, FluxOR thallium flux fluorescence; hits give high values | B-score at 10 µM | 310,000 tested, 1.3% active;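 active means compounds whose thallium flux B-score, printed positive for inhibition, exceeds three library SD while starting fluorescence stays within three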;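 further: channel opened by potassium depolarization with thallium stimulus after 20 min compound exposure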
# Target sequence (P51787 whole entry, looked up): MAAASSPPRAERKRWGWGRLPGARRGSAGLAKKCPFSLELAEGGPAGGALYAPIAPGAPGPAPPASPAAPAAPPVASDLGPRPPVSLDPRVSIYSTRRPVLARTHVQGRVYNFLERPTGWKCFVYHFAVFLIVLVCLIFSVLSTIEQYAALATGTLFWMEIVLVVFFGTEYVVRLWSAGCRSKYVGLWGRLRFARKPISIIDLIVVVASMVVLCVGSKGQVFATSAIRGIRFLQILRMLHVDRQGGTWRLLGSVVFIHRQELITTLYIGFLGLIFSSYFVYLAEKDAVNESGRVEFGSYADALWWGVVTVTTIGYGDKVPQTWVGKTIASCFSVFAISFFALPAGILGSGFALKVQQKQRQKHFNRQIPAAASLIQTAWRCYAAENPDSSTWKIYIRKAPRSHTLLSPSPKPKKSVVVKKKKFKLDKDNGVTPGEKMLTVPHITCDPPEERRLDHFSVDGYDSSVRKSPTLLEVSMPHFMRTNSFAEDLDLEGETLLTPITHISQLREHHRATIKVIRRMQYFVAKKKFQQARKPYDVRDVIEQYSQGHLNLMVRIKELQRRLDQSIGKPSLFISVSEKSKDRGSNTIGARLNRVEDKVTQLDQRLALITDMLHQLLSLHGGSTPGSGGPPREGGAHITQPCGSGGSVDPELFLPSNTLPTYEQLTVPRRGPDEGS
# KCC2 mod – KCC2 (human) Cl- transport modulation; KCC2 cells, thallium flux FluoZin-2 fluorescence; B-score of Tl+ flux slope (higher = more flux/activation; lower = inhibition) at 10 µM; 190,000 tested, 2.2% active; Q9H2X9;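 active means thallium flux slope and its plate-corrected score both differing from the plate sample mean at a set confidence after two filtering rounds, in either direction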;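 further: slope of fluorescence scaled to starting intensity during 10 to 20 s after thallium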
# AI-2 QS mod – Vibrio harveyi AI-2 quorum sensing modulation. 300,000 tested, 0.4% active. AID 2094. activity change, % at 7.5 µM. Vibrio harveyi JMH597 AI-2 luminescence/OD600 ratio, 9 h; hits give low values; strain lacks LuxN and CqsS sensors; 0 = neutral-control median; in the data active means activity change below about -75%, passing the limit was not always enough;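 further: luminescence divided by OD600 gain over 9 h not by final OD600 alone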
# hERG rescue – hERG (human) protection from proarrhythmic block. AID 1511. 310,000 tested, 0.51% active. Q12809. CHO-hERG, FluxOR thallium flux, dofetilide IC70 present. activation (rescue from dofetilide block), less the hit threshold, % at 10 µM;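 active means activation above the mean of controls blocked by dofetilide plus 5 SD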;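 further: thallium influx through hERG after potassium depolarization seen as dye fluorescence rise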
# KCNQ1 act – potentiators or activators of human KCNQ1 potassium channel; P51787; CHO-K1 KCNQ1, thallium flux FluxOR fluorescence; hits give high values; B-score at 10 µM; 310,000 tested, 0.35% active;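 active means fluorescence ratio B-score, a plate-corrected score, at least three library SD, with initial intensity B-score within 5 SD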
#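 Assay system: CHO-K1 cells stably expressing KCNQ1; Medium: assay buffer with matched DMSO; Also added: K+/Tl+ depolarizing stimulus; Dosing: single dose; Timing: dye 90 min, compound 20 min, room temperature; Measured by: kinetic FluxOR thallium fluorescence, 10-s 1-Hz baseline, 110-s post-stimulus read; Read-out: peak-minus-minimum fluorescence over initial fluorescence, negative-control normalized, B-scored.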
# Yeast Mot1 SUMO – yeast SUMO pathway inhibition in dose response. S. cerevisiae Mot1-301 galactose growth, ATP luminescence, 24 h; -100 = growth of slx-deleted rescue strain. growth activity, percent, % at 42 µM. 2,300 tested, under 10 active. shares compounds with Mot1-301 SUMO;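 active means Signal drops as the depositor expects, and the fitted half-maximal dose is no more than ten times the top valid tested dose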;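 further: more negative values mean stronger growth rescue toward the control strain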
# Starred values were filed as active, the others as inactive; i = inactive; x = no result shown; + = active, no number.
SMILES,Mot1-301 SUMO,KCNQ1 block,KCC2 mod,AI-2 QS mod,hERG rescue,KCNQ1 act,Yeast Mot1 SUMO
O=C(OCCCc1cc2ccccc2c(=O)o1)c1ccc2c(c1)OCO2,9,x,x,x,x,x,x
O=c1c2ccccc2nc(/C=C/c2ccccc2)n1CCCO,-6,i,x,-11,-7,i,x
O=C(O)C1CCCCC1C(=O)Nc1ccc(S(=O)(=O)N2CCCC2)cc1 (stereo not given),447*,i,x,26,-4,i,0
CCCCn1c(-c2nn(C)cc2Cl)n[nH]c1=S,32,i,1.4,18,-5,i,x
O=c1c2ccccc2ncn1Cc1ccc2c(c1)OCO2,428*,i,x,17,-4,i,1
CCOC(=O)N1CCN(C(=O)CNC(=O)c2nn(-c3ccc(OC)c(OC)c3)c(=O)c3ccccc23)CC1,497*,i,x,7,-10,i,1
CCN1CCCC1CN(Cc1cc2ccc(C)cc2[nH]c1=O)C(=S)Nc1ccc(OC)cc1OC (stereo not given),562*,i,-3.5,8,-11,i,0
Nc1cc(Cl)ccc1N1CCOCC1,465*,i,x,9,-7,i,1
CC[n+]1c(/C=C(\C)SC)sc2ccccc21,540*,i,x,-1,-1,i,-1
Cc1nc(-c2cccc(S(=O)(=O)N3CCOCC3)c2)cs1,730*,i,-0.015,38,-6,i,0
COc1ccc(N(CC(=O)NCc2ccc(C)cc2)S(=O)(=O)c2c(C)nn(C)c2C)cc1,585*,i,-0.75,7,-2,i,0
Nc1cc(Cl)ccc1C(=O)OCC(=O)NCC1CCCO1 (stereo not given),-5,x,x,x,x,x,x
Cc1nc(SCC(=O)O)n[nH]1,+,i,-0.26,8,-8,i,0
COc1ccc2cc3c(N)nn(C(=O)c4ccccc4Cl)c3nc2c1,501*,i,-0.61,2,-6,i,0
CSc1ccc(CCNC(=O)C2CCCN(S(=O)(=O)N3CCOCC3)C2)cc1 (stereo not given),564*,i,x,28,-6,i,0
Nc1ccc(/C=C/C(=O)c2ccco2)cc1,-6,i,-2,17,-12,i,x
Cc1ccc(/C=N/NC(=O)c2ccoc2C)s1,5,i,2,3,-9,i,x
Cn1cc(Br)c(C(=O)Nc2nccs2)n1,626*,i,-0.056,3,-5,i,0
O=C(Cn1nc(C(F)(F)F)c2c1CCCC2)N1CCOCC1,772*,i,1.7,6,-3,i,0
Cc1ccc(NC(=S)NC(C)CCc2ccccc2)cc1C (stereo not given),25,i,-1.4,25,-13,i,x
CN(C)c1ccc(NC(=O)CSc2nc(N)c(C(=O)Nc3ccc(N(C)C)cc3)s2)cc1,466*,i,-0.52,5,-8,i,0
C=CCn1c2ccccc2c(=O)c2cc(C#Cc3ccccn3)ccc21,-3,x,x,x,x,x,x
CCOc1ccc(NC(=O)CCn2c(=O)[nH]c3ccsc3c2=O)cc1,5,i,-0.86,10,-6,i,x
CCC(=O)Nc1ccc(S(=O)(=O)Nc2cccc(C)c2)cc1OC,-9,i,-1.8,18,-6,i,x
COc1cccc(CN2CCN(C(=O)c3cccc4ccccc34)CC2)c1OC,735*,i,-0.19,9,-9,i,0
SMILES,Mot1-301 SUMO,KCNQ1 block,KCC2 mod,AI-2 QS mod,hERG rescue,KCNQ1 act,Yeast Mot1 SUMO
CCCC(O)(c1ccc(Br)cc1)C(CN1CCOCC1)c1ccc(Cl)cc1 (stereo not given),555*,i,x,4,-8,i,-2
Cc1cc(N2CCN(C)CC2)nc2ccc(NC(=S)N3CCC4(CC3)OCCO4)cc12,+,i,0.025,-2,-12,i,0
COc1ccc(-c2cc(C(=O)N3CCN(C(c4ccccc4)c4ccccc4)CC3)no2)cc1,-21,i,0.33,29,-14,i,x
O=C(/C=N/O)Nc1ccc2sc3ccccc3c2c1,10,i,-0.66,-11,-7,i,x
CCc1noc(C)c1C(=O)Nc1nc(-c2cc(C)ccc2C)c(C)s1,108,i,1,46,-8,i,x
NC(=O)NC(=O)COC(=O)/C=C/c1cccs1,405*,i,1,9,-12,i,0
CCOc1ccc(NC(=O)CC2C(=O)N(c3ccccc3)C(=S)N2Cc2ccccn2)cc1 (stereo not given),+,i,-0.19,3,-29,i,0
CCOC(=O)c1sc(NC(=O)CSc2n[nH]c(-c3ccccc3)n2)c(C#N)c1C,472*,i,-2.3,15,-19,i,0
COc1ccc(NC(=O)C2CCCN(C(=O)Nc3cccc(OC)c3)C2)cc1 (stereo not given),381*,i,x,35,-1,i,0
CCc1ccc2nc(-c3cccc(C)c3)nc(SCC(=O)NCC3CCCO3)c2c1 (stereo not given),404*,i,0.28,13,-9,i,0
O=C(CNC(=O)c1ccco1)NNC(=O)c1cccc(Cl)c1,15,x,x,x,x,x,x
COCC(C)n1c(C)cc(C(=O)COC(=O)c2cc(=O)[nH]c3ccccc23)c1C (stereo not given),-13,x,x,x,x,x,x
COc1ccc(N(C)S(=O)(=O)c2cccc(C(=O)NC3CCCC(C)C3C)c2)cc1 (stereo not given),46,i,x,34,-17,i,x
CS(=O)(=O)Nc1ccccc1C(=O)NCCSCc1ccccc1,523*,i,-2.4,1,-7,i,0
CCOC(=O)C1C(c2ccc(C)o2)NC(=O)NC1(O)C(F)(F)F (stereo not given),459*,i,-1,13,-14,i,1
COc1ccc(NC(=O)Nc2ccccc2C(=O)N2CCCC2)cc1,739*,i,-0.57,13,-5,i,0
Cc1cc(NC(=O)c2ccc3c(c2)C(=O)N(C(C)(C)C)C3=O)no1,447*,i,0.73,9,0,i,0
COC(=O)c1cnc(SCC(=O)c2ccccc2)n1C,-21,i,x,12,-9,i,x
O=S(=O)(Cc1ccccc1)N1CCN(c2ccccc2)CC1,583*,i,0.0036,24,-13,i,0
CCC1=NN2C(=N)/C(=C/c3cc(C)n(Cc4ccccc4)c3C)C(=O)N=C2S1,19,i,2.1,28,-8,i,x
CC(C)[C@H](NS(=O)(=O)c1cccc(Cl)c1)C(=O)OCC(=O)NC(=O)CN1CCCC1=O,12,x,x,x,x,x,x
CCCCCCCC(=O)NNC(=O)c1c(O)c2ccccc2n(CCC)c1=O,2,i,x,3,-7,i,x
